Columns and labels:
PBL [1] = assay: Toxicity in human PBL assessed as chromosomal aberrations at 7.81 to 1000 ug/mL; assay type: cell-based
How it was run: (§1)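 Cultured human peripheral blood lymphocytes exposed at 7.81–1000 μg/mL, with and without S9 metabolic activation; chromosomal aberrations scored.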

[2] = target: T1, C-X-C chemokine receptor type 3 (Homo sapiens, UniProt P49682); assay: Displacement of [125I]-IP-10 from CXCR3 in presence of 100% human serum
T1 sequence (P49682 whole entry): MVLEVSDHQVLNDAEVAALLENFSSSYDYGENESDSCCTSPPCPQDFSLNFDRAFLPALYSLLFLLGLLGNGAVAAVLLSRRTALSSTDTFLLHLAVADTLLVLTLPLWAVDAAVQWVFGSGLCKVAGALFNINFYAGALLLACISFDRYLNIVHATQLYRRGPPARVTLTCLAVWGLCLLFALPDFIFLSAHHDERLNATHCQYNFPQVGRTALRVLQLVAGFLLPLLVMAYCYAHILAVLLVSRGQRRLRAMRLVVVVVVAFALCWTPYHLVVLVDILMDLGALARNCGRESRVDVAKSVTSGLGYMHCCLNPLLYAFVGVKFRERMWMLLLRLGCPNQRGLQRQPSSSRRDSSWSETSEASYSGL

[3] = target: T1, C-X-C chemokine receptor type 3; assay: Displacement of [125I]-IP-10 from CXCR3
PBL [4] = assay: Toxicity in human PBL assessed as chromosomal aberrations at 7.81 to 1000 ug/mL in the presence of S9; assay type: cell-based; how it was run: as §1
[5] = Apparent oral bioavailability in rat at 2 mg/kg; assay type: ADME, organism-based; conditions: in vivo, read-out: Fapp
[6] = Volume of distribution at steady state in rat at 0.5 mg/kg, iv; assay type: ADME, organism-based; parameters: dose 0.5 mg/kg, route intravenous; conditions: in vivo, read-out: Vdss
How it was run: (§2)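 Single intravenous dose in 10% N,N-dimethylacetamide, 10% ethanol, 30% propylene glycol, 50% water: 1 mg/kg mouse; 0.5 mg/kg rat, beagle dog, cynomolgus monkey. Plasma clearance also given as percent of hepatic blood flow.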

[7] = Mean residence time in cynomolgus monkey at 0.5 mg/kg, iv; assay type: ADME, organism-based, Macaca fascicularis; parameters: dose 0.5 mg/kg, route intravenous; conditions: in vivo; how it was run: as §2
[8] = Mean residence time in Beagle dog at 0.5 mg/kg, iv; assay type: ADME, organism-based, Canis lupus familiaris; parameters: dose 0.5 mg/kg, route intravenous; conditions: in vivo; how it was run: as §2
[9] = Apparent oral bioavailability in cynomolgus monkey at 2 mg/kg; assay type: ADME, organism-based, Macaca fascicularis; conditions: in vivo, read-out: Fapp
[10] = Clearance in cynomolgus monkey at 0.5 mg/kg, iv; assay type: ADME, organism-based, Macaca fascicularis; parameters: dose 0.5 mg/kg, route intravenous; conditions: in vivo; how it was run: as §2
[11] = Apparent oral bioavailability in Beagle dog at 2 mg/kg; assay type: ADME, organism-based, Canis lupus familiaris; conditions: in vivo, read-out: Fapp
[12] = Mean residence time in mouse at 1 mg/kg, iv; assay type: ADME, organism-based; parameters: dose 1 mg/kg, route intravenous; conditions: in vivo; how it was run: as §2
[13] = Volume of distribution at steady state in cynomolgus monkey at 0.5 mg/kg, iv; assay type: ADME, organism-based, Macaca fascicularis; parameters: dose 0.5 mg/kg, route intravenous; conditions: in vivo, read-out: Vdss; how it was run: as §2
[14] = Mean residence time in rat at 0.5 mg/kg, iv; assay type: ADME, organism-based; parameters: dose 0.5 mg/kg, route intravenous; conditions: in vivo; how it was run: as §2
[15] = Apparent oral bioavailability in mouse at 5 mg/kg; assay type: ADME, organism-based; conditions: in vivo, read-out: Fapp
[16] = Clearance in mouse at 1 mg/kg, iv; assay type: ADME, organism-based; parameters: dose 1 mg/kg, route intravenous; conditions: in vivo; how it was run: as §2
[17] = Clearance in rat at 0.5 mg/kg, iv; assay type: ADME, organism-based; parameters: dose 0.5 mg/kg, route intravenous; conditions: in vivo; how it was run: as §2
[18] = Clearance in Beagle dog at 0.5 mg/kg, iv; assay type: ADME, organism-based, Canis lupus familiaris; parameters: dose 0.5 mg/kg, route intravenous; conditions: in vivo; how it was run: as §2
[19] = Volume of distribution at steady state in Beagle dog at 0.5 mg/kg, iv; assay type: ADME, organism-based, Canis lupus familiaris; parameters: dose 0.5 mg/kg, route intravenous; conditions: in vivo, read-out: Vdss; how it was run: as §2
[20] = Volume of distribution at steady state in mouse at 1 mg/kg, iv; assay type: ADME, organism-based; parameters: dose 1 mg/kg, route intravenous; conditions: in vivo, read-out: Vdss; how it was run: as §2
Cytochrome P450 3A4 = Cytochrome P450 3A4 (Homo sapiens, UniProt P08684); assay: Time dependent inhibition of CYP3A4; assay type: ADME
Cytochrome P450 3A4, sequence (P08684 whole entry): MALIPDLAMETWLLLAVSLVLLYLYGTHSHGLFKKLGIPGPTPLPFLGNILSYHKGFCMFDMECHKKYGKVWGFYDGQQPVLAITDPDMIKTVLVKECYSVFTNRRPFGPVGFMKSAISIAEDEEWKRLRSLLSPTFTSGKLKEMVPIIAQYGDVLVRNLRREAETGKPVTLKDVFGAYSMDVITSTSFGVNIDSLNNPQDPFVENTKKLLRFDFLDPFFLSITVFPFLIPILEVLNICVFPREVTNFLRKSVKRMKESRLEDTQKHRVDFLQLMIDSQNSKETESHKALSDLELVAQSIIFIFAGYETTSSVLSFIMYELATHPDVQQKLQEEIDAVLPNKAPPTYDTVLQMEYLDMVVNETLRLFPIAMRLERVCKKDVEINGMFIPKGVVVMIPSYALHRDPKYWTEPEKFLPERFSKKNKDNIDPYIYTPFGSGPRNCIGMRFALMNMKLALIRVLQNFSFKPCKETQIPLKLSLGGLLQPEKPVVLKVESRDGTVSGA

[21] = target: T2, C-X-C chemokine receptor type 3 (Mus musculus, UniProt O88410); assay: Receptor occupancy of CXCR3 in mouse whole blood assessed as inhibition of ITAC binding by fluorescence quenching based FACS analysis
T2 sequence (O88410 whole entry): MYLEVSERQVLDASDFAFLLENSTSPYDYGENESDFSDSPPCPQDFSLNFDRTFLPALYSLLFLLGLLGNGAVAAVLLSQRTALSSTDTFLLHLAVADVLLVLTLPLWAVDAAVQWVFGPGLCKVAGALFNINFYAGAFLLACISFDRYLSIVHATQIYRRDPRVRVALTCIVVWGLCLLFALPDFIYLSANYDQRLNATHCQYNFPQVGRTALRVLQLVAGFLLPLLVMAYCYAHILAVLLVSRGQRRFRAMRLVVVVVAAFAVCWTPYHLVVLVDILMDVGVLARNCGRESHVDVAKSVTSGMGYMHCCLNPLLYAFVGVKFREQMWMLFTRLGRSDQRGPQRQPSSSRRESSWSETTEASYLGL

Blood [22] = assay: Drug level in C57BL/6 mouse blood at 1 mg/kg, sc after 1 hr; assay type: ADME, organism-based; parameters: dose 1 mg/kg, route subcutaneous; conditions: in vivo
How it was run: (§3)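 C57BL/6 mice given bleomycin intra-tracheally and dosed subcutaneously by osmotic mini-pump for 6 days; plasma collected to measure drug level, reported 1 h post dose.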

Blood [23] = assay: Drug level in C57BL/6 mouse blood at 10 mg/kg, sc after 1 hr; assay type: ADME, organism-based; parameters: dose 10 mg/kg, route subcutaneous; conditions: in vivo; how it was run: as §3

## CCS(=O)(=O)CCN(C(=O)Cc1ccc(F)c(C(F)(F)F)c1)[C@H](C)c1nc2ncccc2c(=O)n1-c1ccc(F)cc1
PBL [1]
  Activity: Non-toxic
[2]
  IC50: 50 nM
[3]
  IC50: 42 nM
PBL [4]
  Activity: Non-toxic

## C[C@H](c1nc2ncccc2c(=O)n1-c1ccc(F)cc1)N(CC1CCS(=O)(=O)CC1)C(=O)Cc1ccc(F)c(C(F)(F)F)c1
[5]
  bioavailability: > 100%
[6]
  Vd: 5 L/kg
[7]
  MRT: 6.4 h
PBL [1]
  Activity: Non-toxic
[8]
  MRT: 1.5 h
[2]
  IC50: 17 nM
[9]
  bioavailability: 51%
[10]
  clearance: 5.67 mL/min/kg
[11]
  bioavailability: > 100%
[3]
  IC50: 7 nM
PBL [4]
  Activity: Non-toxic
[12]
  MRT: 2.1 h
[13]
  Vd: 2.2 L/kg
[14]
  MRT: 2.4 h
[15]
  bioavailability: 59%
[16]
  clearance: 5.67 mL/min/kg
[17]
  clearance: 35 mL/min/kg
[18]
  clearance: 14.8 mL/min/kg
[19]
  Vd: 1.3 L/kg
[20]
  Vd: 0.73 L/kg

## C[C@H](c1nc2ncccc2c(=O)n1-c1ccc(F)cc1)N(CC1CCS(=O)(=O)CC1)C(=O)Cc1ccc(C(F)(F)F)c(F)c1
PBL [1]
  Activity: Non-toxic
[2]
  IC50: 22 nM
[3]
  IC50: 7 nM
PBL [4]
  Activity: Non-toxic

## CCOc1ccc(-c2c([C@@H](C)N(CCS(=O)(=O)CC)C(=O)Cc3ccc(F)c(C(F)(F)F)c3)nc3ccccn3c2=O)cc1
Cytochrome P450 3A4
  TDI: Not Active

## CCS(=O)(=O)CCN(C(=O)Cc1ccc(F)c(C(F)(F)F)c1)[C@H](C)c1nc2ccccn2c(=O)c1-c1ccc(O)cc1
Cytochrome P450 3A4
  TDI: Active

## CCOc1ccc(-c2c([C@@H](C)N(CCS(=O)(=O)CC)C(=O)Cc3ccc(F)c(C(F)(F)F)c3)nc3ncccn23)cc1
Cytochrome P450 3A4
  TDI: Not Active

## CCS(=O)(=O)CCN(C(=O)Cc1ccc(F)c(C(F)(F)F)c1)[C@H](C)c1nc2ncccn2c1-c1ccc(O)cc1
Cytochrome P450 3A4
  TDI: Active

## C[C@H](c1nc2ncccc2c(=O)n1-c1ccc(O)cc1)N(Cc1cccnc1)C(=O)Cc1ccc(OC(F)(F)F)cc1
[2]
  IC50: 4.1 nM
[3]
  IC50: 816 nM

## CCS(=O)(=O)CCN(C(=O)Cc1ccc(F)c(C(F)(F)F)c1)[C@H](C)c1nc2ncccc2c(=O)n1-c1ccc(C#N)cc1
[7]
  MRT: 1.7 h
PBL [1]
  Activity: Toxic
[8]
  MRT: 1.2 h
[9]
  bioavailability: 13%
[10]
  clearance: 12.3 mL/min/kg
[11]
  bioavailability: 69%
PBL [4]
  Activity: Toxic
[12]
  MRT: 0.7 h
[15]
  bioavailability: 17%
[16]
  clearance: 5.83 mL/min/kg
[18]
  clearance: 16.7 mL/min/kg

## CCOc1ccc(-n2c([C@@H](C)N(Cc3cccnc3)C(=O)Cc3ccc(OC(F)(F)F)cc3)nc3ncccc3c2=O)cc1
[21]
  IC50: 1900 nM
Blood [22]
  Drug uptake: 0.16 µM
Blood [23]
  Drug uptake: 2.3 mg/kg

## CCS(=O)(=O)CCN(C(=O)Cc1ccc(F)c(C(F)(F)F)c1)[C@H](C)c1nc2ccccn2c(=O)c1-c1ccc(C#N)cc1
PBL [1]
  Activity: Toxic
PBL [4]
  Activity: Toxic

## CCS(=O)(=O)CCN(C(=O)Cc1ccc(C(F)(F)F)c(F)c1)[C@H](C)c1nc2ncccc2c(=O)n1-c1ccc(C#N)cc1
PBL [1]
  Activity: Toxic
PBL [4]
  Activity: Toxic

From ChEMBL document CHEMBL1938274, “Discovery of potent and specific CXCR3 antagonists” (Bioorg Med Chem Lett, 2012)
